Laboratory results from ChEMBL document CHEMBL1153560, “In vitro activities of doripenem and six comparator drugs against 423 aerobic and anaerobic bacterial isolates from infected diabetic foot wounds” (2008).
In brackets after ≈: the same amount, converted by molar mass.

Experiments:
Format in all cases: functional
Bacteroides uniformis = assay: Antibacterial activity against Bacteroides uniformis isolated from patient with diabetic foot infection assessed as percent resistant isolates after 44 to 48 hrs by agar dilution method
Method in brief: (§1)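 Agar dilution per CLSI M11-A7. Twofold drug dilutions made on the test day and added to molten agar. Replicator-applied inoculum of 10^5 CFU/spot. Drug-free control plates inoculated before and after each drug set. Incubation at 37°C for 44 to 48 h, anaerobic chamber. MIC taken as the lowest concentration giving no growth or a marked change in growth versus controls.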

Corynebacterium simulans = assay: Antibacterial activity against Corynebacterium simulans isolated from patient with diabetic foot infection assessed as percent resistant isolates after 48 hrs by broth microdilution method
Method in brief: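 Isolates subcultured on Trypticase soy blood agar. Broth microdilution in cation-adjusted Mueller-Hinton broth with lysed horse blood, using in-house twofold dilution trays stored at −70°C. Inoculum from overnight colonies at about 5 × 10^5 CFU/ml final. Read after 18 to 24 h at 37°C, up to 48 h for some Corynebacterium strains.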

[1] = tested on: Bacteroides thetaiotaomicron; assay: Antibacterial activity against Bacteroides thetaiotaomicron isolated from patient with diabetic foot infection after 44 to 48 hrs by agar dilution method
Method in brief: (§2)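 CLSI M11-A7 agar dilution: serial twofold drug dilutions made on the test day and added to molten agar. Spots of 10^5 CFU were applied by replicator, with drug-free control plates inoculated before and after each set. Incubation was 44 to 48 h at 37°C in an anaerobic chamber. MIC was the lowest concentration giving no growth or a marked change in growth versus controls.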

Bacteroides stercoris = assay: Antibacterial activity against Bacteroides stercoris isolated from patient with diabetic foot infection after 44 to 48 hrs by agar dilution method; method in brief: as §2
Lacrimispora sphenoides [2] = assay: Antibacterial activity against Clostridium sphenoides isolated from patient with diabetic foot infection assessed as percent resistant isolates after 44 to 48 hrs by agar dilution method; method in brief: as §1
Porphyromonas somerae = assay: Antibacterial activity against Porphyromonas somerae isolated from patient with diabetic foot infection after 44 to 48 hrs by agar dilution method; method in brief: as §2
Streptococcus agalactiae = assay: Antibacterial activity against Streptococcus agalactiae isolated from patient with diabetic foot infection after 18 to 24 hrs by broth microdilution method
Method in brief: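 Streptococcal isolates were subcultured on Trypticase soy blood agar. Broth microdilution used cation-adjusted Mueller-Hinton broth with lysed horse blood, in in-house trays of serial twofold drug dilutions stored at −70°C. Overnight colonies were suspended to a final inoculum of approximately 5 × 10^5 CFU/ml. MIC was read after 18 to 24 h incubation at 37°C.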

[3] = tested on: Corynebacterium urealyticum; assay: Antibacterial activity against Corynebacterium urealyticum isolated from patient with diabetic foot infection after 48 hrs by broth microdilution method
Method in brief: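 Isolates were subcultured on Trypticase soy blood agar. Broth microdilution used cation-adjusted Mueller-Hinton broth with lysed horse blood, in-house trays of twofold drug dilutions stored at −70°C. Colonies from overnight growth gave a final inoculum of about 5 × 10^5 CFU/ml. Trays were read after 18 to 24 h at 37°C, up to 48 h for some strains.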

[4] = tested on: Streptococcus dysgalactiae subsp. equisimilis; assay: Antibacterial activity against Streptococcus dysgalactiae subsp. equisimilis isolated from patient with diabetic foot infection assessed as percent resistant isolates after 18 to 24 hrs by broth microdilution method
Method in brief: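 Streptococci subcultured on Trypticase soy blood agar and tested by broth microdilution in cation-adjusted Mueller-Hinton broth with lysed horse blood. In-house twofold dilution trays stored at −70°C. About 5 × 10^5 CFU/ml final inoculum from overnight colonies. Read after 18 to 24 h at 37°C.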

Staphylococcus aureus = assay: Antibacterial activity against methicillin-sensitive Staphylococcus aureus isolated from patient with diabetic foot infection after 18 to 24 hrs by broth microdilution method
Method in brief: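 Subcultured on Trypticase soy blood agar, then broth microdilution in cation-adjusted Mueller-Hinton broth. Trays were made in-house with serial twofold drug dilutions and stored at −70°C. Inoculum was colonies from overnight growth, final approximately 5 × 10^5 CFU/ml. MIC was read after 18 to 24 h at 37°C. QC strains: S. aureus ATCC 29213 and E. coli ATCC 25922.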

Bacteroides fragilis = assay: Antibacterial activity against Bacteroides fragilis isolated from patient with diabetic foot infection assessed as percent resistant isolates after 44 to 48 hrs by agar dilution method; method in brief: as §1
[5] = tested on: Parabacteroides distasonis; assay: Antibacterial activity against Parabacteroides distasonis isolated from patient with diabetic foot infection after 44 to 48 hrs by agar dilution method; method in brief: as §2
Proteus vulgaris = assay: Antibacterial activity against Proteus vulgaris isolated from patient with diabetic foot infection assessed as percent resistant isolates after 18 to 24 hrs by broth microdilution method
Method in brief: (§3)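 Aerobes subcultured on Trypticase soy blood agar, then broth microdilution in cation-adjusted Mueller-Hinton broth. Trays prepared in-house with twofold dilutions and stored at −70°C. Overnight colonies suspended to about 5 × 10^5 CFU/ml final. Read after 18 to 24 h at 37°C. QC strains included S. aureus ATCC 29213 and E. coli ATCC 25922.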

Parvimonas micra = assay: Antibacterial activity against Peptostreptococcus micros isolated from patient with diabetic foot infection after 44 to 48 hrs by agar dilution method; method in brief: as §2
[6] = tested on: Porphyromonas asaccharolytica; assay: Antibacterial activity against Porphyromonas asaccharolyticus isolated from patient with diabetic foot infection assessed as percent resistant isolates after 44 to 48 hrs by agar dilution method; method in brief: as §1
Phocaeicola vulgatus = assay: Antibacterial activity against Bacteroides vulgatus isolated from patient with diabetic foot infection assessed as percent resistant isolates after 44 to 48 hrs by agar dilution method; method in brief: as §1
Clostridium cadaveris [7] = assay: Antibacterial activity against Clostridium cadaveris isolated from patient with diabetic foot infection after 44 to 48 hrs by agar dilution method; method in brief: as §2
[8] = tested on: Peptostreptococcus anaerobius; assay: Antibacterial activity against Peptostreptococcus anaerobius isolated from patient with diabetic foot infection assessed as percent resistant isolates after 44 to 48 hrs by agar dilution method; method in brief: as §1
Lacrimispora sphenoides [9] = assay: Antibacterial activity against Clostridium sphenoides isolated from patient with diabetic foot infection after 44 to 48 hrs by agar dilution method; method in brief: as §2
[10] = tested on: Peptostreptococcus anaerobius; assay: Antibacterial activity against Peptostreptococcus anaerobius isolated from patient with diabetic foot infection after 44 to 48 hrs by agar dilution method; method in brief: as §2
Clostridium cadaveris [11] = assay: Antibacterial activity against Clostridium cadaveris isolated from patient with diabetic foot infection assessed as percent resistant isolates after 44 to 48 hrs by agar dilution method; method in brief: as §1
[12] = tested on: Anaerocolumna aminovalerica; assay: Antibacterial activity against Clostridium aminovalericum isolated from patient with diabetic foot infection assessed as percent resistant isolates after 44 to 48 hrs by agar dilution method; method in brief: as §1
Klebsiella oxytoca = assay: Antibacterial activity against Klebsiella oxytoca isolated from patient with diabetic foot infection assessed as percent resistant isolates after 18 to 24 hrs by broth microdilution method; method in brief: as §3
Klebsiella pneumoniae = assay: Antibacterial activity against Klebsiella pneumoniae isolated from patient with diabetic foot infection assessed as percent resistant isolates after 18 to 24 hrs by broth microdilution method; method in brief: as §3
Enterobacter cloacae = assay: Antibacterial activity against Enterobacter cloacae isolated from patient with diabetic foot infection assessed as percent resistant isolates after 18 to 24 hrs by broth microdilution method; method in brief: as §3

Row | Structure (SMILES) | Activity (Bacteroides uniformis) | MIC50 [1] | MIC90 [1] | MIC50 (Bacteroides stercoris) | MIC90 (Bacteroides stercoris) | Activity (Lacrimispora sphenoides [2]) | MIC50 (Porphyromonas somerae) | MIC90 (Porphyromonas somerae) | Activity (Bacteroides fragilis) | MIC50 [5] | MIC90 [5] | MIC50 (Parvimonas micra) | MIC90 (Parvimonas micra) | Activity [6] | Activity (Phocaeicola vulgatus) | MIC50 (Clostridium cadaveris [7]) | MIC90 (Clostridium cadaveris [7]) | Activity [8] | MIC50 (Lacrimispora sphenoides [9]) | MIC90 (Lacrimispora sphenoides [9]) | further results
1 | CCC[C@@H]1C[C@@H](C(=O)N[C@@H]([C@H]2O[C@H](SC)[C@H](O)[C@@H](O)[C@H]2O)[C@H](C)Cl)N(C)C1 [CLINDAMYCIN] | 20% | 2 µg/mL (≈ 4.71 µM) | > 64 µg/mL | 2 µg/mL (≈ 4.71 µM) | > 64 µg/mL | 23% | ≤ 0.03 µg/mL | 64 µg/mL (≈ 151 µM) | 10% | 2 µg/mL (≈ 4.71 µM) | > 64 µg/mL | 0.125 µg/mL (≈ 0.294 µM) | 0.5 µg/mL (≈ 1.18 µM) | 12% | 20% | 0.5 µg/mL (≈ 1.18 µM) | 16 µg/mL (≈ 37.6 µM) | 0% | 0.5 µg/mL (≈ 1.18 µM) | 16 µg/mL (≈ 37.6 µM) | Activity (Corynebacterium simulans): 78%; MIC50 (Streptococcus agalactiae): 0.125 µg/mL (≈ 0.294 µM); MIC90 (Streptococcus agalactiae): > 64 µg/mL; MIC50 [3]: > 64 µg/mL; MIC90 [3]: > 64 µg/mL; Activity [4]: 13%; MIC50 (Staphylococcus aureus): 0.125 µg/mL (≈ 0.294 µM); MIC90 (Staphylococcus aureus): 0.25 µg/mL (≈ 0.588 µM); Activity (Proteus vulgaris): 0%; MIC50 [10]: 0.125 µg/mL (≈ 0.294 µM); MIC90 [10]: 0.5 µg/mL (≈ 1.18 µM); Activity (Clostridium cadaveris [11]): 23%; Activity [12]: 23%
2 | C[C@@H](O)[C@H]1C(=O)N2C(C(=O)O)=C(S[C@@H]3CN[C@H](CNS(N)(=O)=O)C3)[C@H](C)[C@H]12 [DORIPENEM] | 0% | 0.25 µg/mL (≈ 0.595 µM) | 1 µg/mL (≈ 2.38 µM) | 0.25 µg/mL (≈ 0.595 µM) | 1 µg/mL (≈ 2.38 µM) | 0% | ≤ 0.015 µg/mL | 0.03 µg/mL (≈ 0.0713 µM) | 0% | 0.25 µg/mL (≈ 0.595 µM) | 1 µg/mL (≈ 2.38 µM) | 0.06 µg/mL (≈ 0.143 µM) | 0.25 µg/mL (≈ 0.595 µM) | 0% | 0% | 0.06 µg/mL (≈ 0.143 µM) | 1 µg/mL (≈ 2.38 µM) | 0% | 0.06 µg/mL (≈ 0.143 µM) | 1 µg/mL (≈ 2.38 µM) | MIC50 (Streptococcus agalactiae): ≤ 0.015 µg/mL; MIC90 (Streptococcus agalactiae): 0.03 µg/mL (≈ 0.0713 µM); MIC50 [3]: 1 µg/mL (≈ 2.38 µM); MIC90 [3]: 8 µg/mL (≈ 19 µM); Activity [4]: 0%; MIC50 (Staphylococcus aureus): 0.03 µg/mL (≈ 0.0713 µM); MIC90 (Staphylococcus aureus): 0.03 µg/mL (≈ 0.0713 µM); Activity (Klebsiella oxytoca): 0%; Activity (Proteus vulgaris): 0%; Activity (Klebsiella pneumoniae): 0%; Activity (Enterobacter cloacae): 0%; MIC50 [10]: 0.06 µg/mL (≈ 0.143 µM); MIC90 [10]: 0.25 µg/mL (≈ 0.595 µM); Activity (Clostridium cadaveris [11]): 0%; Activity [12]: 0%
3 | C[C@@H](O)[C@H]1C(=O)N2C(C(=O)O)=C(S[C@@H]3CN[C@H](C(=O)Nc4cccc(C(=O)O)c4)C3)[C@H](C)[C@H]12 [ERTAPENEM] | 0% | 1 µg/mL (≈ 2.1 µM) | 2 µg/mL (≈ 4.21 µM) | 1 µg/mL (≈ 2.1 µM) | 2 µg/mL (≈ 4.21 µM) | 0% | ≤ 0.015 µg/mL | 0.06 µg/mL (≈ 0.126 µM) | 0% | 1 µg/mL (≈ 2.1 µM) | 2 µg/mL (≈ 4.21 µM) | 0.25 µg/mL (≈ 0.526 µM) | 0.5 µg/mL (≈ 1.05 µM) | 0% | 0% | 0.25 µg/mL (≈ 0.526 µM) | 2 µg/mL (≈ 4.21 µM) | 0% | 0.25 µg/mL (≈ 0.526 µM) | 2 µg/mL (≈ 4.21 µM) | MIC50 (Streptococcus agalactiae): 0.06 µg/mL (≈ 0.126 µM); MIC90 (Streptococcus agalactiae): 0.06 µg/mL (≈ 0.126 µM); MIC50 [3]: 1 µg/mL (≈ 2.1 µM); MIC90 [3]: 32 µg/mL (≈ 67.3 µM); Activity [4]: 0%; MIC50 (Staphylococcus aureus): 0.125 µg/mL (≈ 0.263 µM); MIC90 (Staphylococcus aureus): 0.25 µg/mL (≈ 0.526 µM); Activity (Klebsiella oxytoca): 0%; Activity (Proteus vulgaris): 0%; Activity (Klebsiella pneumoniae): 0%; Activity (Enterobacter cloacae): 0%; MIC50 [10]: 0.25 µg/mL (≈ 0.526 µM); MIC90 [10]: 0.5 µg/mL (≈ 1.05 µM); Activity (Clostridium cadaveris [11]): 0%; Activity [12]: 0%
4 | Cc1ncc([N+](=O)[O-])n1CCO [METRONIDAZOLE] | 0% | 0.5 µg/mL (≈ 2.92 µM) | 1 µg/mL (≈ 5.84 µM) | 0.5 µg/mL (≈ 2.92 µM) | 1 µg/mL (≈ 5.84 µM) | 0% | 0.05 µg/mL (≈ 0.292 µM) | 0.25 µg/mL (≈ 1.46 µM) | 0% | 0.5 µg/mL (≈ 2.92 µM) | 1 µg/mL (≈ 5.84 µM) | 0.25 µg/mL (≈ 1.46 µM) | 1 µg/mL (≈ 5.84 µM) | 0% | 0% | 0.125 µg/mL (≈ 0.73 µM) | 0.25 µg/mL (≈ 1.46 µM) | 0% | 0.125 µg/mL (≈ 0.73 µM) | 0.25 µg/mL (≈ 1.46 µM) | MIC50 [10]: 0.25 µg/mL (≈ 1.46 µM); MIC90 [10]: 1 µg/mL (≈ 5.84 µM); Activity (Clostridium cadaveris [11]): 0%; Activity [12]: 0%
